Reference: ChEMBL document CHEMBL4011655, “Conformation-Based Design and Synthesis of Apratoxin A Mimetics Modified at the α,β-Unsaturated Thiazoline Moiety” (J Med Chem, 2017)

Experiments:
HCT-116 [1] = assay: Cytotoxicity against human HCT116 cells assessed as reduction in cell viability after 48 hrs by WST8 assay; type: functional, cell-based; settings: HCT-116, 48 h
Summary of the method: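 HCT-116 cells grown in RPMI 1640 with 10% FBS and penicillin/streptomycin, plated near-confluent at 5 × 10^3 cells/well and left 24 h at 37 °C, 5% CO2. Compounds (DMSO stocks 0.01–100 μM) added to give final 0.1–1000 nM, 1% DMSO vehicle. After 48 h, WST-8 added for 2 h, absorbance read at 450 nm (reference 595 nm), vehicle taken as 100%. IC50 by probit analysis; three independent experiments.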

HCT-116 [2] = assay: Growth inhibition of human HCT116 cells after 72 hrs by Cell-Titer Glo assay; type: functional; settings: HCT-116, 72 h
Summary of the method: (§1)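 Cells seeded in 384-well plates at 1–3 × 10^3 cells/well and grown 24 h at 37 °C, 5% CO2. Compounds added at final 0.03 nM to 1 μM (10-point), DMSO vehicle at most 0.25%.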

BXPC-3 = assay: Growth inhibition of human BxPC3 cells after 72 hrs by Cell-Titer Glo assay; type: functional; settings: BXPC-3, 72 h; summary of the method: as §1
A549 = assay: Growth inhibition of human A549 cells after 72 hrs by Cell-Titer Glo assay; type: functional; settings: A549, 72 h; summary of the method: as §1
Huh-7 = assay: Growth inhibition of human HuH7 cells after 72 hrs by Cell-Titer Glo assay; type: functional; settings: Huh-7, 72 h; summary of the method: as §1
MKN-74 = assay: Growth inhibition of human MKN74 cells after 72 hrs by Cell-Titer Glo assay; type: functional; settings: MKN-74, 72 h; summary of the method: as §1
U-87 MG = assay: Growth inhibition of human U87MG cells after 72 hrs by Cell-Titer Glo assay; type: functional, U-87MG ATCC; summary of the method: as §1
SK-OV-3 = assay: Growth inhibition of human SKOV3 cells after 72 hrs by Cell-Titer Glo assay; type: functional; settings: SK-OV-3, 72 h; summary of the method: as §1
[3] = Growth inhibition of human HEC6 cells after 72 hrs by Cell-Titer Glo assay; type: functional; settings: HEC-6, 72 h; summary of the method: as §1
786-0 = assay: Growth inhibition of human 786-O cells after 72 hrs by Cell-Titer Glo assay; type: functional; settings: 786-0, 72 h; summary of the method: as §1
MCF7 = assay: Growth inhibition of human MCF7 cells after 72 hrs by Cell-Titer Glo assay; type: functional; settings: MCF7, 72 h; summary of the method: as §1
[4] = Drug metabolism in mouse liver microsomes after 35 mins in presence of NADPH by LC-MS/MS analysis; type: ADME, microsome; settings: read-out: Drug metabolism
Summary of the method: (§2)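 Pooled liver microsomes at 0.1 mg/mL protein with 3.25 mmol/L β-NADPH in 125 mmol/L phosphate buffer. Compound at 100 nmol/L, added in CH3CN. Incubated 37 °C for 35 min, stopped with methanol, held at −20 °C for 30 min, then centrifuged. Parent compound loss measured by LC-MS/MS; duplicate incubations.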

[5] = Drug metabolism in human liver microsomes after 35 mins in presence of NADPH by LC-MS/MS analysis; type: ADME, microsome; settings: read-out: Drug metabolism; summary of the method: as §2

## CC[C@H](C)[C@H]1C(=O)N2CCC[C@H]2C(=O)O[C@H](C(C)(C)C)C[C@@H](C)C[C@H](O)[C@H](C)C(=O)N2CCC(CC2)C(=O)N[C@@H](Cc2ccccc2)C(=O)N(C)[C@@H](C)C(=O)N1C
HCT-116 [1]
  IC50: 490 nM

## CC[C@H](C)[C@H]1C(=O)N2CCC[C@H]2C(=O)O[C@H](C(C)(C)C)C[C@@H](C)C[C@H](O)[C@H](C)C(=O)NCc2cccc(c2)C(=O)N[C@@H](Cc2ccc(OC)cc2)C(=O)N(C)[C@@H](C)C(=O)N1C
HCT-116 [1]
  IC50: 820 nM

## CC[C@H](C)[C@H]1C(=O)N2CCC[C@H]2C(=O)O[C@H](C(C)(C)C)C[C@@H](C)C[C@H](O)[C@H](C)C(=O)N2CCC(CC2)C(=O)N[C@@H](Cc2ccc(-c3ccccc3)cc2)C(=O)N(C)[C@@H](C)C(=O)N1C
HCT-116 [1]
  IC50: 1.1 nM
HCT-116 [2]
  GI50: 11 nM
BXPC-3
  GI50: 4 nM
A549
  GI50: 6.3 nM
Huh-7
  GI50: 6.8 nM
MKN-74
  GI50: 8 nM
U-87 MG
  GI50: 12 nM
SK-OV-3
  GI50: 18 nM
[3]
  GI50: 23 nM
786-0
  GI50: 120 nM
MCF7
  GI50: > 1000 nM
[4]
  metabolised at 35 min: 84%
[5]
  metabolised at 35 min: 85%

## CC[C@H](C)[C@H]1C(=O)N2CCC[C@H]2C(=O)O[C@H](C(C)(C)C)C[C@@H](C)C[C@H](O)[C@H](C)C(=O)N(C)CCCC(=O)N[C@@H](Cc2ccc(OC)cc2)C(=O)N(C)[C@@H](C)C(=O)N1C
HCT-116 [1]
  IC50: 340 nM

## CC[C@H](C)[C@H]1C(=O)N2CCC[C@H]2C(=O)O[C@H](C(C)(C)C)C[C@@H](C)C[C@H](O)[C@H](C)C(=O)N2CCC(CC2)C(=O)N[C@@H](Cc2ccc(OC)cc2)C(=O)N(C)[C@@H](CC(C)C)C(=O)N1C
HCT-116 [1]
  IC50: 360 nM

## CC[C@H](C)[C@H]1C(=O)N2CCC[C@H]2C(=O)O[C@H](C(C)(C)C)C[C@@H](C)C[C@H](O)[C@H](C)C(=O)N2CCC(CC2)C(=O)N[C@@H](Cc2ccc(OC)cc2)C(=O)N(C)CC(=O)N1C
HCT-116 [1]
  IC50: 850 nM

## CC[C@H](C)[C@H]1C(=O)N2CCC[C@H]2C(=O)O[C@H](C(C)(C)C)C[C@@H](C)C[C@H](O)[C@H](C)C(=O)N(C)CCC(=O)N[C@@H](Cc2ccc(OC)cc2)C(=O)N(C)[C@@H](C)C(=O)N1C
HCT-116 [1]
  IC50: 3100 nM

## COc1ccc(C[C@@H]2NC(=O)C3CCN(CC3)C(=O)[C@@H](C)[C@@H](O)C[C@H](C)C[C@@H](C(C)(C)C)OC(=O)[C@@H]3CCCN3C(=O)[C@H](C(C)C)N(C)C(=O)[C@H](C)N(C)C2=O)cc1
HCT-116 [1]
  IC50: 130 nM

## CC[C@H](C)[C@H]1C(=O)N2CCC[C@H]2C(=O)O[C@H](C(C)(C)C)C[C@@H](C)C[C@H](O)[C@H](C)C(=O)N(C)Cc2cccc(c2)C(=O)N[C@@H](Cc2ccc(OC)cc2)C(=O)N(C)[C@@H](C)C(=O)N1C
HCT-116 [1]
  IC50: 220 nM

## CC[C@H](C)[C@H]1C(=O)N2CCC[C@H]2C(=O)O[C@H](C(C)(C)C)C[C@@H](C)C[C@H](O)[C@H](C)C(=O)N2CCC(CC2)C(=O)N[C@@H](Cc2ccc(Cl)cc2)C(=O)N(C)[C@@H](C)C(=O)N1C
HCT-116 [1]
  IC50: 69 nM
HCT-116 [2]
  GI50: 210 nM
BXPC-3
  GI50: 80 nM
A549
  GI50: 190 nM
Huh-7
  GI50: 180 nM
MKN-74
  GI50: 200 nM
U-87 MG
  GI50: 320 nM
SK-OV-3
  GI50: 410 nM
[3]
  GI50: 480 nM
786-0
  GI50: > 1000 nM
MCF7
  GI50: > 1000 nM

## COc1ccc(C[C@@H]2NC(=O)C3CCN(CC3)C(=O)[C@@H](C)[C@@H](O)C[C@H](C)C[C@@H](C(C)(C)C)OC(=O)[C@@H]3CCCN3C(=O)[C@H](Cc3ccccc3)N(C)C(=O)[C@H](C)N(C)C2=O)cc1
HCT-116 [1]
  IC50: 710 nM

## CC[C@H](C)[C@H]1C(=O)N2CCC[C@H]2C(=O)O[C@H](C(C)(C)C)C[C@@H](C)C[C@H](O)[C@H](C)C(=O)NCCCC(=O)N[C@@H](Cc2ccc(OC)cc2)C(=O)N(C)[C@@H](C)C(=O)N1C
HCT-116 [1]
  IC50: 2600 nM

## CC[C@H](C)[C@H]1C(=O)N2CCC[C@H]2C(=O)O[C@H](C(C)(C)C)C[C@@H](C)C[C@H](O)[C@H](C)C(=O)N2CCC(CC2)C(=O)N[C@@H](Cc2ccc(OC)cc2)C(=O)N(C)[C@@H](Cc2ccccc2)C(=O)N1C
HCT-116 [1]
  IC50: 1600 nM

## CC[C@H](C)[C@H]1C(=O)N2CCC[C@H]2C(=O)O[C@H](C(C)(C)C)C[C@@H](C)C[C@H](O)[C@H](C)C(=O)N2CCC(CC2)C(=O)N[C@@H](Cc2ccc(OC)cc2)C(=O)N(C)[C@@H](C)C(=O)N1C
HCT-116 [1]
  IC50: 120 nM

## COc1ccc(C[C@@H]2NC(=O)C3CCN(CC3)C(=O)[C@@H](C)[C@@H](O)C[C@H](C)C[C@@H](C(C)(C)C)OC(=O)[C@@H]3CCCN3C(=O)[C@H](C)N(C)C(=O)[C@H](C)N(C)C2=O)cc1
HCT-116 [1]
  IC50: 7500 nM

## CC[C@H](C)[C@H]1C(=O)N2CCC[C@H]2C(=O)O[C@H](C(C)(C)C)C[C@@H](C)C[C@H](O)[C@H](C)C(=O)NCCC(=O)N[C@@H](Cc2ccc(OC)cc2)C(=O)N(C)[C@@H](C)C(=O)N1C
HCT-116 [1]
  IC50: 3400 nM

## CC[C@H](C)[C@H]1C(=O)N2CCC[C@H]2C(=O)O[C@H](C(C)(C)C)C[C@@H](C)C[C@H](O)[C@H](C)C2=N[C@@H](/C=C(\C)C(=O)N[C@@H](Cc3ccc(OC)cc3)C(=O)N(C)[C@@H](C)C(=O)N1C)CS2 [APRATOXIN A]
HCT-116 [1]
  IC50: 2.8 nM
HCT-116 [2]
  GI50: 11 nM
BXPC-3
  GI50: 4.9 nM
A549
  GI50: 6.4 nM
Huh-7
  GI50: 7.2 nM
MKN-74
  GI50: 9.7 nM
U-87 MG
  GI50: 18 nM
SK-OV-3
  GI50: 31 nM
[3]
  GI50: 39 nM
786-0
  GI50: 41 nM
MCF7
  GI50: > 1000 nM

## CO[C@@]12[C@H](COC(N)=O)C3=C(C(=O)C(C)=C(N)C3=O)N1C[C@@H]1N[C@@H]12 [MITOMYCIN]
HCT-116 [2]
  GI50: 200 nM
BXPC-3
  GI50: 380 nM
A549
  GI50: 80 nM
Huh-7
  GI50: 2000 nM
MKN-74
  GI50: 1700 nM
U-87 MG
  GI50: 1800 nM
SK-OV-3
  GI50: 100 nM
[3]
  GI50: 1400 nM
786-0
  GI50: 210 nM
MCF7
  GI50: 2500 nM
